Measurements reported in ChEMBL document CHEMBL3244414, “Structure-activity relationships among the O-acyl derivatives of leucomycin. Correlation of minimal inhibitory concentrations with binding to Escherichia coli ribosomes” (J Med Chem, 1977).
Converted amounts (≈) assume the structure as drawn.

Tests used:
[1] = molecular target: Bacterial 70S ribosome (Bacteria) (UniProt P0A7V0+P60723+P0AG67+P0A7R5+P0A7R9+P0A7S3+P0A7S9+P0AG59+P0ADZ4+P0A7T3+P0AG63+P0A7T7+P0A7U3+P0A7U7+P68679+P0A7V3+P0A7V8+P0A7W1+P02358+P02359+P0A7W7+P0A7X3+P0A7J3+P0A7J7+P0AA10+P0ADY3+P02413+P0ADY7+P0AG44+P0C018+P0A7K6+P0A7L0+P0A7L3+P0AG48+P61175+P0ADZ0+P60624+P68919+P0A7L8+P0A7M2+P0A7M6+P60422+P0AG51+P0A7N1+P0A7M9+P0A7N4+P0A7N9+P0A7P5+P0A7Q1+Q2EEQ2+P0A7Q6+P60438+P62399+P0AG55+P0A7K2); test: (§1) Displacement of [14C]erythromycin from Escherichia coli ribosomes after 30 mins by scintillation spectrometer analysis
How it was run: (§2)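 NH4Cl-washed E. coli ribosomes with [14C]erythromycin A and varied competitor concentrations in 0.01 M Tris-HCl pH 7.2, 0.1 M KCl, 0.004 M MgCl2, 0.01 M NH4Cl. Incubated 30 min at 24 °C, stopped by dilution in cold Tris/KCl/MgCl2 buffer, membrane-filtered, washed three times, dried, scintillation counted. Reports the concentration giving 50% inhibition of binding.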

[2] = molecular target: Bacterial 70S ribosome; test: as §1; how it was run: as §2
[3] = tested on: Bacillus spizizenii; test: Antimicrobial activity against Bacillus subtilis ATCC 6633 by agar dilution method; assay type: functional; conditions: Bacillus spizizenii, ATCC 6633; read-out: MIC
How it was run: (§3)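 Read-out is the minimal inhibitory concentration, found by agar dilution against the named strain.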

[4] = tested on: Klebsiella pneumoniae; test: Antimicrobial activity against Klebsiella pneumoniae ATCC 10031 by agar dilution method; assay type: functional; conditions: Klebsiella pneumoniae, ATCC 10031; read-out: MIC; how it was run: as §3
[5] = tested on: Staphylococcus aureus; test: Antimicrobial activity against Staphylococcus aureus ATCC 6538P by agar dilution method; assay type: functional; conditions: Staphylococcus aureus, ATCC 6538P; read-out: MIC; how it was run: as §3

| Structure (SMILES) | pK50 [1] | IC50 [2] [nM] | MIC [3] [µg/mL] | MIC [4] [µg/mL] | MIC [5] [µg/mL] |
| --- | --- | --- | --- | --- | --- |
| CCCC(=O)O[C@H]1[C@H](C)O[C@@H](O[C@H]2[C@H](N(C)C)[C@@H](O)[C@H](O[C@H]3[C@@H](CC=O)C[C@@H](C)[C@@H](O)/C=C/C=C/C[C@@H](C)OC(=O)C[C@@H](OC(C)=O)[C@@H]3OC)O[C@@H]2C)C[C@@]1(C)O | 5.9 | 1200 | 1.6 (≈ 1.97 µM) | 50 (≈ 61.4 µM) | 0.8 (≈ 0.983 µM) |
| CCCC(=O)O[C@H]1[C@H](C)O[C@@H](O[C@H]2[C@H](N(C)C)[C@@H](OC(=O)CCCC(=O)O)[C@H](O[C@H]3[C@@H](CC=O)C[C@@H](C)[C@@H](O)/C=C/C=C/C[C@@H](C)OC(=O)C[C@@H](O)[C@@H]3OC)O[C@@H]2C)C[C@@]1(C)O | 5 | 9300 | 0.8 (≈ 0.903 µM) | 25 (≈ 28.2 µM) | 0.8 (≈ 0.903 µM) |
| CCCC(=O)O[C@H]1[C@H](C)O[C@@H](O[C@H]2[C@H](N(C)C)[C@@H](OC(C)=O)[C@H](O[C@H]3[C@@H](CC=O)C[C@@H](C)[C@@H](O)/C=C/C=C/C[C@@H](C)OC(=O)C[C@@H](OC(C)=O)[C@@H]3OC)O[C@@H]2C)C[C@@]1(C)O | 4.7 | 20900 | 0.8 (≈ 0.935 µM) | 100 (≈ 117 µM) | 0.8 (≈ 0.935 µM) |
| CCC(=O)O[C@H]1/C=C/C=C/C[C@@H](C)OC(=O)C[C@@H](OC(C)=O)[C@H](OC)[C@@H](O[C@@H]2O[C@H](C)[C@@H](O[C@H]3C[C@@](C)(O)[C@@H](OC(=O)CC(C)C)[C@H](C)O3)[C@H](N(C)C)[C@H]2O)[C@@H](CC=O)C[C@H]1C | 5.7 | 1900 | 0.4 (≈ 0.452 µM) | 100 (≈ 113 µM) | 3.1 (≈ 3.51 µM) |
| CCCC(=O)O[C@H]1[C@H](C)O[C@@H](O[C@H]2[C@H](N(C)C)[C@@H](OC(=O)CCC(=O)O)[C@H](O[C@H]3[C@@H](CC=O)C[C@@H](C)[C@@H](O)/C=C/C=C/C[C@@H](C)OC(=O)C[C@@H](O)[C@@H]3OC)O[C@@H]2C)C[C@@]1(C)O | 5.7 | 1900 | 0.8 (≈ 0.917 µM) | 100 (≈ 115 µM) | 1.6 (≈ 1.83 µM) |
| CO[C@@H]1[C@@H](O[C@@H]2O[C@H](C)[C@@H](O[C@H]3C[C@@](C)(O)[C@@H](OC(=O)CC(C)C)[C@H](C)O3)[C@H](N(C)C)[C@H]2OC(C)=O)[C@@H](CC=O)C[C@@H](C)[C@@H](OC(C)=O)/C=C/C=C/C[C@@H](C)OC(=O)C[C@H]1OC(C)=O | 4.7 | 21400 | 1.6 (≈ 1.75 µM) | 100 (≈ 110 µM) | 1.6 (≈ 1.75 µM) |
| CCCC(=O)O[C@H]1[C@H](C)O[C@@H](O[C@H]2[C@H](N(C)C)[C@@H](O)[C@H](O[C@H]3[C@@H](CC=O)C[C@@H](C)[C@@H](OC(C)=O)/C=C/C=C/C[C@@H](C)OC(=O)C[C@@H](OC(C)=O)[C@@H]3OC)O[C@@H]2C)C[C@@]1(C)O | 5.7 | 2200 | 0.8 (≈ 0.935 µM) | 100 (≈ 117 µM) | 1.6 (≈ 1.87 µM) |
| CO[C@@H]1[C@@H](O[C@@H]2O[C@H](C)[C@@H](O[C@H]3C[C@@](C)(O)[C@@H](OC(C)=O)[C@H](C)O3)[C@H](N(C)C)[C@H]2O)[C@@H](CC=O)C[C@@H](C)[C@@H](OC(C)=O)/C=C/C=C/C[C@@H](C)OC(=O)C[C@H]1O | 5.7 | 2100 | 3.1 (≈ 3.94 µM) | 50 (≈ 63.6 µM) | 6.3 (≈ 8.02 µM) |
| CCCC(=O)O[C@H]1/C=C/C=C/C[C@@H](C)OC(=O)C[C@@H](O)[C@H](OC)[C@@H](O[C@@H]2O[C@H](C)[C@@H](O[C@H]3C[C@@](C)(O)[C@@H](OC(=O)CCC)[C@H](C)O3)[C@H](N(C)C)[C@H]2O)[C@@H](CC=O)C[C@H]1C | 6 | 900 | 1.6 (≈ 1.9 µM) | 50 (≈ 59.4 µM) | 1.6 (≈ 1.9 µM) |
| CCCC(=O)O[C@H]1[C@H](C)O[C@@H](O[C@H]2[C@H](N(C)C)[C@@H](OC(=O)CCC(=O)O)[C@H](O[C@H]3[C@@H](CC=O)C[C@@H](C)[C@@H](OC(=O)CCC(=O)O)/C=C/C=C/C[C@@H](C)OC(=O)C[C@@H](O)[C@@H]3OC)O[C@@H]2C)C[C@@]1(C)O | 5.6 | 2800 | 3.1 (≈ 3.19 µM) | 50 (≈ 51.4 µM) | 6.3 (≈ 6.48 µM) |
| CCCC(=O)O[C@H]1[C@H](C)O[C@@H](O[C@H]2[C@H](N(C)C)[C@@H](O)[C@H](O[C@H]3[C@@H](CC=O)C[C@@H](C)[C@@H](O)/C=C/C=C/C[C@@H](C)OC(=O)C[C@@H](O)[C@@H]3OC)O[C@@H]2C)C[C@@]1(C)O | 6 | 1100 | 0.8 (≈ 1.04 µM) | 12.5 (≈ 16.2 µM) | 0.4 (≈ 0.518 µM) |
